In general, GI50 refers to the concentration that inhibits growth by half. The TGI is the concentration giving total growth inhibition. Low values mean greater sensitivity of the cells, high ones lower sensitivity of the cells.

From ChEMBL document CHEMBL1128557, “Synthesis, antitumor activity, and chemical properties of silaplatin and related platinum (II) and platinum (IV) complexes derived from beta-silyl amines” (J Med Chem, 1995) come the findings set out here.

The test system of data set [1] is Tumor Cell line. Nature of the data set: The compound was evaluated in vitro for the log10 molecular concentration that caused 50 % of 60 human tumor cell line kills. It is filed as ADME, cell-based. The method, boiled down: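 Human tumor cell lines (leukemia, non-small-cell lung, ovarian, renal) were preincubated 24 h. Platinum complexes were then added as five 10-fold dilutions, 0.01–100 μM, for 48 h, followed by in situ fixation and staining, with solubilized stain read spectrophotometrically. Log LC50 (50% cell kill) was averaged across cell lines within one experiment.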

Data set [2] deals with Tumor Cell line. Nature of the data set: Evaluated in vitro for the log10 molecular concentration that caused 50 % inhibition of tumor growth of 60 human tumor cell lines. It is filed as functional, cell-based. The method, boiled down: (§1)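 Cells preincubated 24 h, then exposed to the agent at five 10-fold dilutions (0.01–100 μM for the platinum complexes) for 48 h. Cells fixed in situ and stained; solubilized stain read spectrophotometrically. Panel of leukemia, non-small-cell lung, ovarian and renal lines. Log GI50 or TGI taken per cell line in one experiment, then averaged across lines.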

Data set [3] relates to Tumor Cell line. Briefly: Evaluated in vitro for the log10 molecular concentration that caused […] tumor growth of 60 human tumor cell lines. It is filed as functional, cell-based. The method, boiled down: as §1

On to CARBOPLATIN [listing 1 of 2 here], for which the “Log LC50” value in data set [1] was more than -3.61. In turn, CARBOPLATIN [listing 2 of 2 here] gave a GI50 in data set [2] of 107 µM. The TGI in data set [3] came to 214 µM. For the substance CISPLATIN [listing 1 of 2 here], the “Log LC50” value in data set [1] is more than -3.35. The substance CISPLATIN [listing 2 of 2 here] gave a GI50 in data set [2] of 4.47 µM. For the same substance, net growth in data set [3] stopped (TGI) at 33.9 µM.

With “[Bis(aminomethyl)diethylsilane]tetrachloroplatinum(IV)”, the “Log LC50” value in data set [1] is more than -4.02.
